According to ChEMBL document CHEMBL5705905, “Pharmacological targeting of kinases MST1 and MST2 augments tissue repair and regeneration” (Sci Transl Med, 2016):
Activity calls are given as the source filed them. No cut-off for these calls is given here.

Assays:
[1] = molecular target: Serine/threonine-protein kinase 33 (Homo sapiens) (UniProt Q9BYT3); assay: Inhibition of STK33 (unknown origin) assessed as remaining activity at 1 uM by Kinome scan method relative to control
[2] = molecular target: Mitogen-activated protein kinase 13 (Homo sapiens) (UniProt O15264); assay: Inhibition of P38delta (unknown origin) assessed as remaining activity at 1 uM by Kinome scan method relative to control
[3] = molecular target: Ribosomal protein S6 kinase alpha-2 (Homo sapiens) (UniProt Q15349); assay: Inhibition of C-terminal kinase domain RSK3 (unknown origin) assessed as remaining activity at 1 uM by Kinome scan method relative to control
How it was run: (§1)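 Active-site-dependent competition-binding (KINOMEscan) panel of 468 kinases, test compound at 1 μM (from a 10 mM DMSO stock). Read-out is ctrl% = (test signal − positive control signal)/(negative control signal − positive control signal) × 100. DMSO is the negative control (100%) and a control compound is the positive control (0%). Lower ctrl% means tighter binding.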

[4] = molecular target: Receptor-interacting serine/threonine-protein kinase 4 (Homo sapiens) (UniProt P57078); assay: Inhibition of RIPK4 (unknown origin) assessed as remaining activity at 1 uM by Kinome scan method relative to control
[5] = molecular target: Phosphatidylinositol 4-kinase beta (Homo sapiens) (UniProt Q9UBF8); assay: Inhibition of PIK4CB (unknown origin) assessed as remaining activity at 1 uM by Kinome scan method relative to control
[6] = Acute toxicity in mouse assessed as increase in liver/body weight ratio at 1 mg/kg,ip administrated once a daily for 3 weeks relative to control; type: organism-based; conditions: in vivo, 504 h
How it was run: (§2)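 Postnatal mice dosed from 10 days of age with vehicle or 1 mg/kg once per day for 21 days (3 weeks). Vehicle is 0.1% citric acid aqueous solution containing 20% Kolliphor HS 15. Liver sections stained with H&E and by IHC for CK19 and BrdU, with positive cells quantified (n = 3). Liver/body weight ratio recorded (n = 4). Values are means ± SD versus vehicle, Student's t test.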

[7] = tested on: eIF-2-alpha kinase GCN2 (Homo sapiens), Q9P2K8 [S808G]; assay: Inhibition of GCN2 S808G mutant kinase domain 2 (unknown origin) assessed as remaining activity at 1 uM by Kinome scan method relative to control
[8] = molecular target: Serine/threonine-protein kinase TAO1 (Homo sapiens, UniProt Q7L7X3); assay: Inhibition of TAOK1 (unknown origin) in presence of ATP by enzymatic assay
[9] = molecular target: Phosphatidylinositol 3-kinase C2 domain-containing subunit gamma (Homo sapiens) (UniProt O75747); assay: Inhibition of PIK3C2G (unknown origin) assessed as remaining activity at 1 uM by Kinome scan method relative to control
[10] = molecular target: Phosphatidylinositol 4,5-bisphosphate 3-kinase catalytic subunit gamma isoform (Homo sapiens, UniProt P48736); assay: Inhibition of PIK3CG (unknown origin) in presence of ATP by enzymatic assay
[11] = molecular target: Phosphatidylinositol 4,5-bisphosphate 3-kinase catalytic subunit beta isoform (Homo sapiens) (UniProt P42338); assay: Inhibition of PIK3CB (unknown origin) assessed as remaining activity at 1 uM by Kinome scan method relative to control
[12] = molecular target: Receptor-interacting serine/threonine-protein kinase 4 (Homo sapiens, UniProt P57078); assay: Binding affinity to RIPK4 (unknown origin) assessed as dissociation constant
Aurora kinase A = Aurora kinase A (Homo sapiens, UniProt O14965); assay: Binding affinity to AURKA (unknown origin) assessed as dissociation constant
[13] = molecular target: Serine/threonine-protein kinase ULK3 (Homo sapiens) (UniProt Q6PHR2); assay: Inhibition of ULK3 (unknown origin) assessed as remaining activity at 1 uM by Kinome scan method relative to control
[14] = molecular target: Serine/threonine-protein kinase 38-like (Homo sapiens) (UniProt Q9Y2H1); assay: Inhibition of NDR2 (unknown origin) assessed as remaining activity at 1 uM by Kinome scan method relative to control
[15] = Acute toxicity in mouse assessed as increase in BrdU-positive cells at 1 mg/kg,ip administrated once a daily for 3 weeks by H and E staining based immunohistochemical analysis relative to control; type: organism-based, Liver; conditions: in vivo, 504 h; how it was run: as §2
[16] = molecular target: Ribosomal protein S6 kinase alpha-6 (Homo sapiens) (UniProt Q9UK32); assay: Inhibition of C-terminal kinase domain RSK4 (unknown origin) assessed as remaining activity at 1 uM by Kinome scan method relative to control; how it was run: as §1
[17] = molecular target: Calcium-dependent protein kinase 1 (Plasmodium falciparum) (UniProt P62344); assay: Inhibition of Plasmodium falciparum CDPK1 assessed as remaining activity at 1 uM by Kinome scan method relative to control
[18] = Inhibition of phosphorylated ABL1 T315I mutant (unknown origin) in presence of ATP by enzymatic assay; parameters: species or system Homo sapiens
[19] = molecular target: Transient receptor potential cation channel subfamily M member 6 (Homo sapiens) (UniProt Q9BX84); assay: Inhibition of TRPM6 (unknown origin) assessed as remaining activity at 1 uM by Kinome scan method relative to control
[20] = tested on: Serine/threonine-protein kinase B-raf (Homo sapiens), P15056 [V600E]; assay: Inhibition of BRAF V600E mutant (unknown origin) assessed as remaining activity at 1 uM by Kinome scan method relative to control; how it was run: as §1
[21] = molecular target: Myosin light chain kinase (Homo sapiens) (UniProt Q32MK0); assay: Inhibition of MLCK (unknown origin) assessed as remaining activity at 1 uM by Kinome scan method relative to control
[22] = MRT (0 to infinity) in male Sprague-Dawley rat at 5 mg/kg, iv measured for 24 hrs by LC-MS/MS analysis; type: ADME, organism-based; conditions: in vivo
Mus musculus = assay: Anti-colitis activity against DSS-induced mouse assessed as high Ki67-positive proliferating cells at 1 mg/kg, ip administrated daily for 8 days by IHC staining; type: functional, organism-based; conditions: Colon, time 8.0 day
How it was run: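 Wild-type mice received oral DSS for 7 days with vehicle or 1 mg/kg daily. Colon sections were stained by IHC for YAP, BrdU and Ki67, and positive cells were quantified per animal. Means ± SD, n = 10, Student's t test.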

[23] = molecular target: Serine/threonine-protein kinase PLK3 (Homo sapiens) (UniProt Q9H4B4); assay: Inhibition of PLK3 (unknown origin) assessed as remaining activity at 1 uM by Kinome scan method relative to control
[24] = molecular target: Serine/threonine-protein kinase/endoribonuclease IRE1 (Homo sapiens) (UniProt O75460); assay: Inhibition of ERN1 (unknown origin) assessed as remaining activity at 1 uM by Kinome scan method relative to control
[25] = molecular target: Receptor-type tyrosine-protein kinase FLT3 (Homo sapiens) (UniProt P36888); assay: Inhibition of FLT3 (unknown origin) assessed as remaining activity at 1 uM by Kinome scan method relative to control
[26] = molecular target: Homeodomain-interacting protein kinase 3 (Homo sapiens) (UniProt Q9H422); assay: Inhibition of HIPK3 (unknown origin) assessed as remaining activity at 1 uM by Kinome scan method relative to control

Transient receptor potential cation channel subfamily M member 6 (Homo sapiens), sequence (Q9BX84 whole entry): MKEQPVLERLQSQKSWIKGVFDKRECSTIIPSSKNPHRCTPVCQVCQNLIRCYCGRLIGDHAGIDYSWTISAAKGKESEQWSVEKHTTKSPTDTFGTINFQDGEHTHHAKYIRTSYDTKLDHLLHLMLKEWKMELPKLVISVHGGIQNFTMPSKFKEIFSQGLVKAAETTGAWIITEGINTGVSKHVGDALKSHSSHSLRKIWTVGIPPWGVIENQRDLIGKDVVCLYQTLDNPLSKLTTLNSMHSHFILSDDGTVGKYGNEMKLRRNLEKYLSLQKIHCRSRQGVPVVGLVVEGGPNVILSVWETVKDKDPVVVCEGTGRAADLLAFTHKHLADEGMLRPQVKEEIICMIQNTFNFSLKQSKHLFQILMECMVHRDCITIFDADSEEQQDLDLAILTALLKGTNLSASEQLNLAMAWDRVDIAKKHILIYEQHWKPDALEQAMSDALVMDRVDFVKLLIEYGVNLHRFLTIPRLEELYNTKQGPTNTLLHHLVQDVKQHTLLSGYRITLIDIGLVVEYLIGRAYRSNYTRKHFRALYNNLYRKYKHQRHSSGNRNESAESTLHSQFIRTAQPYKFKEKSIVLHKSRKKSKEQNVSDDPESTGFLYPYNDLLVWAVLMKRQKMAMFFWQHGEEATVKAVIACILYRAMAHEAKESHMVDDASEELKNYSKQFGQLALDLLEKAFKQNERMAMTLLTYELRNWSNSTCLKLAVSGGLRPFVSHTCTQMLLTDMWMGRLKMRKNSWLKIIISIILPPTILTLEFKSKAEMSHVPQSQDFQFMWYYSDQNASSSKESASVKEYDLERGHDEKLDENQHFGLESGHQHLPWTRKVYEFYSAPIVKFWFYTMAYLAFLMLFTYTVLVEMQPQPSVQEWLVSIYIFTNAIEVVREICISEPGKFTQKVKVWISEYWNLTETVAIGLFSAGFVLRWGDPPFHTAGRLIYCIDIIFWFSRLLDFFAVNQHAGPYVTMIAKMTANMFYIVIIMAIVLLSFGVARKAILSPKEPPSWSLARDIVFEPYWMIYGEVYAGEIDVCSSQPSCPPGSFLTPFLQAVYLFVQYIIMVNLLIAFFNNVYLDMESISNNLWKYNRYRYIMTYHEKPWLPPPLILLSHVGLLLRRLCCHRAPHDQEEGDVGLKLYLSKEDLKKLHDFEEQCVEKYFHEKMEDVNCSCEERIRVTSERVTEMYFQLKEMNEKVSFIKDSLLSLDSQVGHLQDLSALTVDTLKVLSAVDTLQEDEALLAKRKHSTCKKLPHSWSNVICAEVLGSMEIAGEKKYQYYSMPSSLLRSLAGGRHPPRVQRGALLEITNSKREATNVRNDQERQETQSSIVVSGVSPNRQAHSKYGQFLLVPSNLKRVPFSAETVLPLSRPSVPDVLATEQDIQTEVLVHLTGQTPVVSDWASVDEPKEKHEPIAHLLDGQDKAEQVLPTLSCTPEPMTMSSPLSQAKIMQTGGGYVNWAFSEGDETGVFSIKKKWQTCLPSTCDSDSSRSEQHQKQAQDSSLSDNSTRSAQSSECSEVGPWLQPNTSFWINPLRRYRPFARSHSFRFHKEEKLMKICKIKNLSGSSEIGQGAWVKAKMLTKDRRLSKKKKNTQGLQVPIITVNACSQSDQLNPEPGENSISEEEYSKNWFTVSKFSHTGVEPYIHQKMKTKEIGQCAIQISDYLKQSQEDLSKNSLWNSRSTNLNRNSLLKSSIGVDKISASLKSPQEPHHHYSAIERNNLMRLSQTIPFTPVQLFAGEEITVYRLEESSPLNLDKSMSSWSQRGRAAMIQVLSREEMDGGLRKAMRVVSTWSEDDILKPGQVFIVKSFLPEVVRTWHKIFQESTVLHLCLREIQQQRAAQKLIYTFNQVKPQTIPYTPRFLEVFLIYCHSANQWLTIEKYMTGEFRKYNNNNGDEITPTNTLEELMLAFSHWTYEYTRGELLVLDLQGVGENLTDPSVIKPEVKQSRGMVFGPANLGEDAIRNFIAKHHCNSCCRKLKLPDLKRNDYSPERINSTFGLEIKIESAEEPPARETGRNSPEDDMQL
Phosphatidylinositol 3-kinase C2 domain-containing subunit gamma (Homo sapiens), sequence (O75747 whole entry, the tested form may be a part, canonical isoform): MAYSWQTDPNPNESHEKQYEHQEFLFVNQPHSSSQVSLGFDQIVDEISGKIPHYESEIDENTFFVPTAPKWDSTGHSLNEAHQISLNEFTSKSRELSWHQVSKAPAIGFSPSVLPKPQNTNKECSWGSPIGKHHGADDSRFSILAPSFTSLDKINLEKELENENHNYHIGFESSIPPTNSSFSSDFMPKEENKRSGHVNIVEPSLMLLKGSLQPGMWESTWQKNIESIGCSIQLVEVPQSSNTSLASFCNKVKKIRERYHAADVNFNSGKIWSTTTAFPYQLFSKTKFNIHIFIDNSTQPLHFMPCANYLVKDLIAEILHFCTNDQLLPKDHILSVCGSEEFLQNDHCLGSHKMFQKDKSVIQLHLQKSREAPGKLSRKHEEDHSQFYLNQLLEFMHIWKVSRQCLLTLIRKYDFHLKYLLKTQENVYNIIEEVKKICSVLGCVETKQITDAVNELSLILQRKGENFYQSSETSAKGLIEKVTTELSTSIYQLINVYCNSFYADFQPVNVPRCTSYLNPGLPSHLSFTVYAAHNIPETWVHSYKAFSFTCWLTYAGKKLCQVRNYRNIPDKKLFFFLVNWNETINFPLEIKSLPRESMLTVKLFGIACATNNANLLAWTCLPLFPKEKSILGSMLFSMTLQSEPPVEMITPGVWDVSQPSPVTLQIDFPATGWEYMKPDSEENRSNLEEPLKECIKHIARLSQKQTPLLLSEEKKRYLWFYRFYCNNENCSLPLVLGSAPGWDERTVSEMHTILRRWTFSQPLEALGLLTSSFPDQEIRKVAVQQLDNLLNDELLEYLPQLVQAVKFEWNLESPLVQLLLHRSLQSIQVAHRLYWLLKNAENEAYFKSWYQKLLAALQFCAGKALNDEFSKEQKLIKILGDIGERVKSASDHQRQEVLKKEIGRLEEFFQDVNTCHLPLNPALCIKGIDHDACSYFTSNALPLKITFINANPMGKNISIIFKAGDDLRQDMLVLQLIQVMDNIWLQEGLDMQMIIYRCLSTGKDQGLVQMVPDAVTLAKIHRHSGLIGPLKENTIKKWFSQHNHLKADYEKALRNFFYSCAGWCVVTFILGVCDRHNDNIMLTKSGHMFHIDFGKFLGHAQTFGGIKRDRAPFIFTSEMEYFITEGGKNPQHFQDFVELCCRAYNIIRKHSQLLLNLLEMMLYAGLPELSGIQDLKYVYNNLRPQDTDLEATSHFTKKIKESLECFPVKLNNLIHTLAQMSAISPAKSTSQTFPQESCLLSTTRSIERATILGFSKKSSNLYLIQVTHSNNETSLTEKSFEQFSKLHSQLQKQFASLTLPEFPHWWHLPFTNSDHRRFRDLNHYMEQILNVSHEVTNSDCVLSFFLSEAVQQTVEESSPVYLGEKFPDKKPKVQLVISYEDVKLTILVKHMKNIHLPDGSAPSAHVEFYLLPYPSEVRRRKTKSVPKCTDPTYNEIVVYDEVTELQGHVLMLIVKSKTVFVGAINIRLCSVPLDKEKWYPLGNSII
Serine/threonine-protein kinase B-raf (Homo sapiens), P15056 [V600E], sequence (P15056 whole entry V600E): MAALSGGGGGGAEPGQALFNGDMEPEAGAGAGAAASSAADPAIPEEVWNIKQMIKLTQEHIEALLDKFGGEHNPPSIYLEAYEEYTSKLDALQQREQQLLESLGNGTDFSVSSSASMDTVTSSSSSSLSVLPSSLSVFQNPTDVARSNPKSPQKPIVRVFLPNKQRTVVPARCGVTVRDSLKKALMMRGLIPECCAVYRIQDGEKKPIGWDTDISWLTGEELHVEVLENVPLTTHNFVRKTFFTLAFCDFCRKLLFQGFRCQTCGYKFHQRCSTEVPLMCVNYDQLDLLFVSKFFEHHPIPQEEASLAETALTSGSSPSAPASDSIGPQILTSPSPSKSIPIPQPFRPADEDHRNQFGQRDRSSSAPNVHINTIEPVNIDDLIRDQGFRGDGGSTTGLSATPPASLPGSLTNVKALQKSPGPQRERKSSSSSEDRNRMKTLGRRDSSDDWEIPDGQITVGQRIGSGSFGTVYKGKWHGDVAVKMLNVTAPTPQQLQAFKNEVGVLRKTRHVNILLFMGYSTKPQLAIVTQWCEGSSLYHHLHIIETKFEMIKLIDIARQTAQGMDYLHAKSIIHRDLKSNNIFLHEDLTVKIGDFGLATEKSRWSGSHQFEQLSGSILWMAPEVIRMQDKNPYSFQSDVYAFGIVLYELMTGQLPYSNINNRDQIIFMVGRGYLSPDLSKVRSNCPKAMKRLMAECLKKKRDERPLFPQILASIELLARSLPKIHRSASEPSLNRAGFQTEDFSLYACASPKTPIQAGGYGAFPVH
Receptor-interacting serine/threonine-protein kinase 4 (Homo sapiens), sequence (P57078 whole entry): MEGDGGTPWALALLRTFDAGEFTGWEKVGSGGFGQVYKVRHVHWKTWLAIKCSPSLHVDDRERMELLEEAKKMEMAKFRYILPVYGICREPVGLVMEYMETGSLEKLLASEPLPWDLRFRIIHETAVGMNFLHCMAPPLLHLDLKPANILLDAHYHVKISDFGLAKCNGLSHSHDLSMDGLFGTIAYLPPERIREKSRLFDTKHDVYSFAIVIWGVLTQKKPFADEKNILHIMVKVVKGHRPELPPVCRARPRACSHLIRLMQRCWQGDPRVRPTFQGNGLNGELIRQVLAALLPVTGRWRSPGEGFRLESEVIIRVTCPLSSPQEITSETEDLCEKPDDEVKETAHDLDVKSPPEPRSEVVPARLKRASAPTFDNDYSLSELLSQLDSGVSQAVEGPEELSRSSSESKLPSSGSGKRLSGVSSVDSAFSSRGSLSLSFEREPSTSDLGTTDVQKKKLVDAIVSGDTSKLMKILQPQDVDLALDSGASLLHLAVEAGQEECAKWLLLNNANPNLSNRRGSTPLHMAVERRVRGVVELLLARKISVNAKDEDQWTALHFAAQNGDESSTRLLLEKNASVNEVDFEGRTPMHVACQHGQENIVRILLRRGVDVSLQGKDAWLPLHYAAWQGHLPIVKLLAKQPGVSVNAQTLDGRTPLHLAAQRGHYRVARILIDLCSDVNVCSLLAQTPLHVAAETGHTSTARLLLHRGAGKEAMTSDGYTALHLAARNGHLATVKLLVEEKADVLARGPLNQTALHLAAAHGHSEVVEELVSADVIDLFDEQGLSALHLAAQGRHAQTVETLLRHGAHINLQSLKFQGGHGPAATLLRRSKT
Receptor-interacting serine/threonine-protein kinase 4, sequence (P57078 whole entry): as above

Compound `CN1C(=O)c2sccc2N(C)c2nc(Nc3ccc(S(N)(=O)=O)cc3)ncc21` has an Activity [1] of 97%, an Activity [2] of 94% and an Activity [3] of 92%. The Activity [4] was 9.5%, the Activity [5] was 65% and the Activity [6] was 15%. The Activity [7] was 100%, the IC50 [8] was 165 nM and the Activity [9] was 100%. For the same compound, the IC50 [10] was 38.4 nM, the Activity [11] was 72% and the Kd [12] was 140 nM. For the same compound, the Kd (Aurora kinase A) was 13 nM, the Activity [13] was 84% and the Activity [14] was 82%. The Activity [15] was 15%, the Activity [16] was 93% and the Activity [17] was 100%. It also gave an IC50 [18] of 16.6 nM, an Activity [19] of 94% and an Activity [20] of 100%. The Activity [21] was 87%, the MRT inf [22] was 1.36 h and the Activity (Mus musculus) was “Active”. For the same compound, the Activity [23] was 99%, the Activity [24] was 65% and the Activity [25] was 100%. For the same compound, the Activity [26] was 100%.
